Experimental data from different studies.
Lines come from different studies, so protocols differ.
PIK3CA H1047L: Phosphatidylinositol 4,5-bisphosphate 3-kinase catalytic subunit alpha isoform (PIK3CA, Homo sapiens, UniProt P42336, H1047L)
PIK3CA E542K: Phosphatidylinositol 4,5-bisphosphate 3-kinase catalytic subunit alpha isoform (PIK3CA, Homo sapiens, UniProt P42336, E542K)
PIK3CA: Phosphatidylinositol 4,5-bisphosphate 3-kinase catalytic subunit alpha isoform (PIK3CA, Homo sapiens, UniProt P42336)
PIK3CA Q546K: Phosphatidylinositol 4,5-bisphosphate 3-kinase catalytic subunit alpha isoform (PIK3CA, Homo sapiens, UniProt P42336, Q546K)
PIK3CA E545K: Phosphatidylinositol 4,5-bisphosphate 3-kinase catalytic subunit alpha isoform (PIK3CA, Homo sapiens, UniProt P42336, E545K)
PIK3CA I800L: Phosphatidylinositol 4,5-bisphosphate 3-kinase catalytic subunit alpha isoform (PIK3CA, Homo sapiens, UniProt P42336, I800L)

| SMILES | target | effect on | technique | concentration | remaining binding [%] |
| --- | --- | --- | --- | --- | --- |
| Nc1cnc(N2CCc3cc(S(=O)(=O)Nc4c(F)cc(Cl)cc4F)cc(N4CCCC4=O)c32)nc1 | PIK3CA H1047L | cell-free assay | competition with immobilised ligand | 1 µM | 60 |
| O=C(c1ccc(Nc2ncc(Cl)c(-c3cc4ccccc4s3)n2)cc1)N1CCC(N2CCCC2)CC1 | PIK3CA E542K | binding | competition with immobilised ligand | 1 µM | 97 |
| NS(=O)(=O)c1cc(NC(=O)C2(c3ccccc3Cl)CC2)ccc1Oc1cccc(Cl)c1 | PIK3CA | cell-free assay | competition with immobilised ligand | 1 µM | 100 |
| Cc1cnn2ncc(-c3ccnc(N(C)C)n3)c2c1 | PIK3CA | binding |  | 1 µM | 100 |
| CCN(CC)Cc1cc(Nc2ccnc3cc(Cl)ccc23)ccc1O | PIK3CA | cell-free assay | competition with immobilised ligand | 10 µM | 93 |
| F[C@@H]1CCN(c2nccc(-c3cnn4ncccc34)n2)C1 | PIK3CA | binding |  | 1 µM | 100 |
| O=C(O)c1cc(-c2ccc(C3CCNCC3)cc2)c2ccc(-c3ccc(C(F)(F)F)cc3)cc2c1 | PIK3CA Q546K | cell-free assay | competition with immobilised ligand | 1 µM | 100 |
| C[C@H]1CCN(c2nccc(-c3cnn4ncccc34)n2)C1 | Phosphatidylinositol 4,5-bisphosphate 3-kinase catalytic subunit alpha isoform (PIK3CA, Homo sapiens, UniProt P42336, H1047Y) | binding |  | 1 µM | 91 |
| CNCc1ccccc1-c1csc([C@H](C)Nc2nc(C)nc3cc(OC)c(OC)cc23)c1 | Phosphatidylinositol 4,5-bisphosphate 3-kinase catalytic subunit alpha isoform (PIK3CA, Homo sapiens, UniProt P42336, M1043I) | cell-free assay | competition with immobilised ligand | 1 µM | 100 |
| Nc1ncc2c(n1)-c1c([nH]c3ccc(C#CC4CC4)cc13)CCCC2 | PIK3CA E542K | binding | competition with immobilised ligand | 1 µM | 91 |
| O=S(=O)(NC1CCC(c2cc(F)ccc2F)(S(=O)(=O)c2ccc(Cl)cc2)CC1)C(F)(F)F (stereo not drawn) | PIK3CA H1047L | cell-free assay | competition with immobilised ligand | 1 µM | 41 |
| CN(CCCC(F)(F)F)c1nccc(-c2cnn3ncccc23)n1 | PIK3CA Q546K | binding |  | 1 µM | 69 |
| O=C(NCCCN1CCOCC1)c1ccc(Nc2ncc(Cl)c(-c3ccc(Cl)s3)n2)cc1 | PIK3CA E545K | binding | competition with immobilised ligand | 1 µM | 71 |
| CN1CCN(c2ccc(Nc3nccc(-c4cccc([N+](=O)[O-])c4)n3)cc2C(F)(F)F)CC1 | PIK3CA I800L | binding |  | 10 µM | 18 |
| O=C(c1ccc(Nc2ncc(Cl)c(-c3ccc(Cl)s3)n2)cc1)N1CCC(N2CCCC2)CC1 | PIK3CA H1047L | binding | competition with immobilised ligand | 1 µM | 100 |
| COc1ccnn2ncc(-c3ccnc(N(C)C)n3)c12 | PIK3CA E542K | binding |  | 1 µM | 95 |
| O=C(NCC1CCOCC1)c1n[nH]cc1NC(=O)c1c(F)cccc1F | PIK3CA I800L | binding | competition with immobilised ligand | 1 µM | 77 |
| c1cncc(-c2cccc(Nc3nccc(NC4CCCCC4)n3)c2)c1 | PIK3CA E542K | binding | competition with immobilised ligand | 10 µM | 88 |
| C[C@@H](c1ccc(-n2cnc3c(N)ncnc32)cc1)N1CCc2nn(C)c(Cc3ccccc3)c2C1=O | PIK3CA H1047L | binding | competition with immobilised ligand | 0.1 µM | 63 |
| CC1CCCN1c1nccc(-c2cnn3ncccc23)n1 (stereo not drawn) | PIK3CA E545K | binding |  | 1 µM | 100 |
| O=C(NCc1ncc(C(F)(F)F)cc1Cl)c1ccc2c(c1)C1(CCS(=O)(=O)CC1)[C@H](C1CC1)N2S(=O)(=O)c1ccc(F)cc1 | PIK3CA H1047L | cell-free assay | competition with immobilised ligand | 1 µM | 77 |
| COc1cnc(Nc2cccc(S(N)(=O)=O)c2)nc1N1CCN(c2ccccc2)C(=O)C1 | PIK3CA Q546K | binding | competition with immobilised ligand | 1 µM | 100 |
| N[C@@H]1CCN(c2nccc(-c3cnn4ncccc34)n2)C1 | PIK3CA Q546K | binding |  | 1 µM | 100 |
| C[C@H](NC(=O)c1cnc2n1[C@](C)(Cc1ccc(C#N)cc1)C(=O)N2c1cc(Cl)c(F)c(Cl)c1)C(=O)NC1(c2ccccn2)CC1 | PIK3CA H1047L | cell-free assay | competition with immobilised ligand | 1 µM | 81 |
